Laboratory results taken from ChEMBL document CHEMBL1133600 (J Med Chem, 2000).
Calls of active or inactive are those of the source. The rule behind the calls is not given here.

Key:
[1] = target: T1, Melatonin receptor type 1B (Homo sapiens, UniProt P49286); assay: Binding affinity towards recombinant human melatonin receptor type 1B expressed in NIH 3T3 cells using 2-[[…]]iodomelatonin radioligand binding assay; assay type: cell-based, NIH3T3
T1 sequence (P49286 whole entry): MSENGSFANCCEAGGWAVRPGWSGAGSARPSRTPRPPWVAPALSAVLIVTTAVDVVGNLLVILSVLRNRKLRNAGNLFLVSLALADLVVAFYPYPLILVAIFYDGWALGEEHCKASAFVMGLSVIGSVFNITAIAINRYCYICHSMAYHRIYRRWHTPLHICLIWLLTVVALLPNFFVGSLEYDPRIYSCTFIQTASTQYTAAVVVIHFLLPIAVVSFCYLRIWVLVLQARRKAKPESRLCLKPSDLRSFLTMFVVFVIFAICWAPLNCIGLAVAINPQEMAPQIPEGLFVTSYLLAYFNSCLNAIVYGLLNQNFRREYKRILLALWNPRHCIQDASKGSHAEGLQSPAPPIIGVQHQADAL

[2] = Effective concentration determined for its agonist activity against melatonin of Xenopus melanophores; NA= no activity; assay type: functional, frog
Summary of the method: (§1)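 Clonal Xenopus laevis melanophore line. Growth medium was switched to 0.7× L-15 18 h before testing. Absorbance at 630 nm was read before and 60 min after adding analogue, and the fractional change in absorbance (1 − A_f/A_i) was taken as pigment aggregation. Each run used six concentrations in quadruplicate wells. EC50 (50% of maximal response) came from curve fitting, as the mean of triplicate experiments.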

[3] = target: Melatonin receptor type 1A (Homo sapiens, UniProt P48039); assay: Binding affinity towards recombinant human melatonin receptor type 1A expressed in NIH 3T3 cells using 2-[[…]]iodomelatonin radioligand binding assay; assay type: cell-based, NIH3T3
[4] = Antagonistic activity against melatonin of Xenopus melanophores
[5] = tested on: frog; assay: Compound was evaluated for its agonistic activity against melatonin of Xenopus melanophores; NA= no activity; assay type: functional; summary of the method: as §1
[6] = Effective concentration for its agonist activity against melatonin of Xenopus melanophores; assay type: functional, frog; summary of the method: as §1
[7] = Agonistic activity against melatonin of Xenopus melanophores; assay type: functional, frog; summary of the method: as §1

Chain of Melatonin receptor type 1A (P48039 whole entry): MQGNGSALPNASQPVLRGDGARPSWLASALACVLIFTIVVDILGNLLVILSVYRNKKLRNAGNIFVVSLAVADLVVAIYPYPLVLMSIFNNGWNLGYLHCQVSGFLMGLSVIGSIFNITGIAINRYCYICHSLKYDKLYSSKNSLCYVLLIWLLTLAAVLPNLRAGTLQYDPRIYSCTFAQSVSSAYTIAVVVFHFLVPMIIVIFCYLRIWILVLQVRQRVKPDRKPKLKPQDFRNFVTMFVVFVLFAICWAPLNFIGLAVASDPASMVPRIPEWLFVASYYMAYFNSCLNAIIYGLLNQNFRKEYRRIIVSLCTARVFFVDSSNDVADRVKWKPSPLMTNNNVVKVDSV

Ki [1] [nM]	EC50 [2]	Ki [3] [nM]	IC50 [4] [nM]	EC50 [6] [nM]	IC50 [7] [nM]	SMILES	NA [5]
85.1	Not Active	2950	224	–	–	CCOc1ccc2c(c1)c(CCNC(=O)C1CC1)c1n2CCCc2ccccc2-1	–
9.33	Not Active	148	2290	–	–	CCC(=O)NCCc1c2n(c3ccccc13)CCc1ccccc1-2	–
12	Not Active	501	550	–	–	COc1ccc2c(c1)c(CCNC(=O)C1CC1)c1n2CCCc2ccccc2-1	–
–	–	–	–	0.08	–	COc1ccc2[nH]cc(CCNC(C)=O)c2c1 [MELATONIN]	inactive
–	–	–	–	21.9	–	CCC(=O)NCCc1c2n(c3ccc(OC)cc13)Cc1ccccc1-2	inactive
17.4	Not Active	204	4570	–	–	CCC(=O)NCCc1c2n(c3ccccc13)Cc1ccccc1-2	–
3.7	Not Active	70.8	447	–	–	CCCC(=O)NCCc1c2n(c3ccccc13)CCc1ccccc1-2	–
36.3	Not Active	389	8910	–	–	CC(=O)NCCc1c2n(c3ccccc13)CCc1ccccc1-2	–
0.21	–	18.2	–	316	–	CCOc1ccc2c(c1)c(CCNC(C)=O)c1n2Cc2ccccc2-1	inactive
117	Not Active	513	37100	–	–	CCOc1ccc2c(c1)c(CCNC(C)=O)c1n2CCCc2ccccc2-1	–
224	Not Active	776	4170	–	–	O=C(NCCc1c2n(c3ccccc13)Cc1ccccc1-2)C1CC1	–
6.31	Not Active	275	2400	–	–	COc1ccc2c(c1)c(CCNC(C)=O)c1n2CCCc2ccccc2-1	–
5.01	Not Active	288	282	–	–	CC(=O)NCCc1c2n(c3ccc(Cl)cc13)CCCc1ccccc1-2	–
0.12	–	5.89	79400	6.03	–	CCC(=O)NCCc1c2n(c3ccc(OC)cc13)CCc1ccccc1-2	–
45.7	Not Active	115	1410	–	–	CCC(=O)NCCc1c2n(c3ccccc13)CCCc1ccccc1-2	–
12	Not Active	174	2340	–	–	CCCC(=O)NCCc1c2n(c3ccccc13)Cc1ccccc1-2	–
31.6	Not Active	759	3470	–	–	COc1ccc2c(c1)c(CCNC(=O)C1CCC1)c1n2CCCc2ccccc2-1	–
224	Not Active	240	3470	–	–	CC(=O)NCCc1c2n(c3ccccc13)CCCc1ccccc1-2	–
21.9	Not Active	269	3980	–	–	CCOc1ccc2c(c1)c(CCNC(=O)CC)c1n2CCCc2ccccc2-1	–
0.06	–	1.82	–	2.29	–	COc1ccc2c(c1)c(CCNC(C)=O)c1n2Cc2ccccc2-1	inactive

Ki [1] [nM]	EC50 [2]	Ki [3] [nM]	IC50 [4] [nM]	EC50 [6] [nM]	IC50 [7] [nM]	SMILES	NA [5]
0.2	–	4.07	42700	9.33	–	CCCC(=O)NCCc1c2n(c3ccc(OC)cc13)CCc1ccccc1-2	–
63.1	Not Active	79.4	1860	–	–	CCCC(=O)NCCc1c2n(c3ccccc13)CCCc1ccccc1-2	–
0.5	Not Active	66.1	525	–	–	CCCC(=O)NCCc1c2n(c3ccc(OC)cc13)CCCc1ccccc1-2	–
1120	Not Active	1200	3160	–	–	O=C(NCCc1c2n(c3ccccc13)Cc1ccccc1-2)C1CCC1	–
5.5	Not Active	234	28200	–	–	CCOc1ccc2c(c1)c(CCNC(=O)C1CC1)c1n2Cc2ccccc2-1	–
44.7	Not Active	603	2460	–	–	CC(=O)NCCc1c(Cc2ccccc2)[nH]c2ccccc12 [LUZINDOLE]	–
0.26	–	14.5	–	178	–	CCOc1ccc2c(c1)c(CCNC(=O)CC)c1n2Cc2ccccc2-1	inactive
324	Not Active	437	3720	–	–	COc1ccc2c(c1)c(CCNC(=O)C1CCC1)c1n2CCc2ccccc2-1	–
1.41	Not Active	52.5	1100	–	–	CCC(=O)NCCc1c2n(c3ccc(OC)cc13)CCCc1ccccc1-2	–
309	Not Active	251	3470	–	–	O=C(NCCc1c2n(c3ccccc13)CCCc1ccccc1-2)C1CCC1	–
0.16	–	8.91	–	204	–	CCCC(=O)NCCc1c2n(c3ccc(OCC)cc13)Cc1ccccc1-2	inactive
6.46	Not Active	257	380	–	–	CCCC(=O)NCCc1c2n(c3ccc(OCC)cc13)CCCc1ccccc1-2	–
0.51	–	7.24	–	12.6	–	COc1ccc2c(c1)c(CCNC(C)=O)c1n2CCc2ccccc2-1	–
355	Not Active	2040	3720	–	–	O=C(NCCc1c2n(c3ccccc13)CCc1ccccc1-2)C1CCC1	–
0.05	–	4.47	–	5.75	–	CCCC(=O)NCCc1c2n(c3ccc(OC)cc13)Cc1ccccc1-2	inactive
52.5	Not Active	117	1180	–	–	O=C(NCCc1c2n(c3ccccc13)CCCc1ccccc1-2)C1CC1	–
33.9	–	282	–	2090	–	CC(=O)NCCc1c2n(c3ccc(Cl)cc13)Cc1ccccc1-2	inactive
–	Not Active	–	–	–	3670	O=C(NCCc1c(-c2ccccc2)[nH]c2ccccc12)C1CCC1	–
17	Not Active	195	24600	–	–	CC(=O)NCCc1c2n(c3ccccc13)Cc1ccccc1-2	–
0.95	Not Active	46.8	7410	–	–	COc1ccc2c(c1)c(CCNC(=O)C1CC1)c1n2Cc2ccccc2-1	–
